Measured values taken from ChEMBL document CHEMBL1165967, “Synthesis and biological evaluation of pyrimidine analogs of antimycobacterial purines” (Bioorg Med Chem, 2010).
Values after ≈ are worked out from the molar mass of the structure shown.

How the values were obtained:
[1] = tested on: Mycobacterium tuberculosis; test: Antimycobacterial activity against Mycobacterium tuberculosis H37Rv by twofold dilution method; type: functional, organism-based
Procedure, shortened: (§1)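 M. tuberculosis H37Rv (ATCC 27294) grown in BACTEC 12B medium, tested by Microplate Alamar Blue Assay across 10 twofold dilutions from 100 to 0.19 µg/mL. IC90 and IC50 taken from dose–response curve fitting.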

Vero = test: Cytotoxicity against african green monkey Vero cells after 72 hrs by MTT assay; type: cell-based; conditions: Chlorocebus sabaeus
Procedure, shortened: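 VERO cell cytotoxicity screen: cells exposed to compound for 72 h, viability read by MTT (CellTiter 96 non-radioactive proliferation reagent); EC50 obtained by curve fitting of the dose–response.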

[2] = Chemical stability in DMSO-d6/D2O solution assessed as cyclization after 25 days; type: physicochemical; conditions: for Stability: 600 h
[3] = Chemical stability in CD3OD solution assessed as cyclization after 25 days; type: physicochemical; conditions: read-out: Activity
[4] = Chemical stability in DMSO-d6 solution assessed as cyclization after 25 days; type: physicochemical; conditions: 600 h
[5] = tested on: Mycobacterium tuberculosis; test: Antimycobacterial activity against Mycobacterium tuberculosis H37Rv at 6.25 ug/mL by twofold dilution method; type: functional
[6] = tested on: Mycobacterium tuberculosis; test: Antimycobacterial activity against Mycobacterium tuberculosis; type: functional, organism-based; procedure, shortened: as §1
[7] = Solubility in DMSO-d6/D2O solution; type: physicochemical
[8] = Solubility in CD3OD solution; type: physicochemical

SMILES | IC50 [1] [µg/mL] | IC90 [1] [µg/mL] | also measured
COc1ccc(COc2cc(-c3ccco3)nc(Cl)n2)cc1 | > 100 | > 100 | 
COc1ccc(CNc2nc([N+](=O)[O-])nc(-c3ccco3)c2NC=O)cc1 | 0.59 (≈ 1.6 µM) | 1.1 (≈ 2.98 µM) | IC50 (Vero): > 40 µg/mL
CCNc1c(NCc2ccc(OC)cc2)ncnc1-c1ccco1 | 36 (≈ 111 µM) | 46 (≈ 142 µM) | 
COc1ccc(CNc2nc(Cl)nc(-c3ccco3)c2NC=O)cc1 | < 0.2 | 0.2 (≈ 0.557 µM) | IC50 (Vero): > 40 µg/mL; Stability [2]: Stable; degraded at 600 h [3]: 12%; Stability [4]: Stable
COc1ccc(COc2cc(-c3ccco3)ncn2)cc1 | > 100 | > 100 | 
COc1ccc(CN(C)c2ncnc(-c3ccco3)c2N)cc1 | 9.4 (≈ 30.3 µM) | 17 (≈ 54.8 µM) | 
COc1ccc(CNc2cc(-c3ccco3)ncn2)cc1 |  |  | inhibition at 6.25 µg/mL [5]: 0%
COc1ccc(Cn2cnc(-c3cncnc3-c3ccco3)c2)cc1 | 62 (≈ 187 µM) | 82 (≈ 247 µM) | 
CNc1c(NCc2ccc(OC)cc2)ncnc1-c1ccco1 | 9 (≈ 29 µM) | 15 (≈ 48.3 µM) | 
COc1ccc(CNc2nc(F)nc(-c3ccco3)c2NC=O)cc1 | < 0.2 | < 0.2 | IC50 (Vero): > 40 µg/mL; Stability [2]: Stable; Stability [4]: Stable
COc1ccc(CNc2ncnc(-c3ccco3)c2NC=O)cc1 | 0.22 (≈ 0.678 µM) | 0.56 (≈ 1.73 µM) | IC50 (Vero): > 40 µg/mL; degraded at 600 h [3]: 90%; Stability [4]: Stable
COc1ccc(CNc2nc(OC)nc(-c3ccco3)c2NC=O)cc1 | 0.53 (≈ 1.5 µM) | 1.5 (≈ 4.23 µM) | IC50 (Vero): > 40 µg/mL; Stability [2]: Stable; degraded at 600 h [3]: 12%; Stability [4]: Stable
COc1ccc(COc2ncnc(-c3ccco3)c2NC=O)cc1 | > 100 | > 100 | 
CCc1nc(NCc2ccc(OC)cc2)c(NC=O)c(-c2ccco2)n1 | 0.26 (≈ 0.738 µM) | 0.53 (≈ 1.5 µM) | IC50 (Vero): > 40 µg/mL; degraded at 600 h [3]: 90%; Stability [4]: Stable
COc1ccc(Cn2cncc2-c2cc(-c3ccco3)ncn2)cc1 | 9.8 (≈ 29.5 µM) | 14 (≈ 42.1 µM) | 
COc1ccc(COc2ncnc(-c3ccco3)c2[N+](=O)[O-])cc1 | > 50 | > 50 | 

SMILES | IC50 [1] [µg/mL] | IC90 [1] [µg/mL] | also measured
COc1ccc(COc2ncnc(-c3ccco3)c2N)cc1 | > 100 | > 100 | 
COc1ccc(Cn2cnc3c(-c4ccco4)ncnc32)cc1 |  |  | IC50 [6]: < 0.2 µg/mL
COc1ccc(CN(C)c2ncnc(-c3ccco3)c2[N+](=O)[O-])cc1 | 5.7 (≈ 16.7 µM) | 13 (≈ 38.2 µM) | 
COc1ccc(CNc2ncnc(-c3ccco3)c2N(C)C)cc1 | 17 (≈ 52.4 µM) | > 100 | 
COc1ccc(Cn2cnc3c(-c4ccco4)nc(Cl)nc32)cc1 |  |  | IC90 [6]: 0.82 µg/mL (≈ 2.41 µM)
COc1ccc(CNc2ncnc(-c3ccco3)c2N)cc1 |  |  | inhibition at 6.25 µg/mL [5]: 0%
COc1ccc(CN(C=O)c2c(-c3ccco3)nc[nH]c2=O)cc1 | 68 (≈ 209 µM) | 92 (≈ 283 µM) | 
COc1ccc(CNc2nc(C)nc(-c3ccco3)c2NC=O)cc1 | < 0.2 | 0.33 (≈ 0.975 µM) | IC50 (Vero): > 40 µg/mL; degraded at 600 h ([2]; DMSO-d6/D2O solution, read-out: Activity): 40%; degraded at 600 h [3]: 90%; Stability [4]: Stable
COc1ccc(CNc2cc(-c3ccco3)nc(Cl)n2)cc1 | > 100 | > 100 | 
COc1ccc(CN(C)c2ncnc(-c3ccco3)c2NC=O)cc1 | > 100 | > 100 | 
COc1ccc(CN(C)c2cc(-c3ccco3)nc(Cl)n2)cc1 | 1.4 (≈ 4.25 µM) | 3 (≈ 9.1 µM) | IC50 (Vero): 22 µg/mL (≈ 66.7 µM)
COc1ccc(CNc2nc(N(C)C)nc(-c3ccco3)c2NC=O)cc1 | 11 (≈ 29.9 µM) | 26 (≈ 70.8 µM) | Stability [2]: Stable; degraded at 600 h [3]: 12%; Stability [4]: Stable
COc1ccc(CNc2ncnc(-c3ccco3)c2[N+](=O)[O-])cc1 | 13 (≈ 39.8 µM) | 21 (≈ 64.4 µM) | 
COc1ccc(CN(C)c2cc(-c3ccco3)ncn2)cc1 | 5.5 (≈ 18.6 µM) | 7.1 (≈ 24 µM) | solubility [7]: Insoluble; solubility [8]: Insoluble
NCC[C@H](O)C(=O)N[C@@H]1C[C@H](N)[C@@H](O[C@H]2O[C@H](CN)[C@@H](O)[C@H](O)[C@H]2O)[C@H](O)[C@H]1O[C@H]1O[C@H](CO)[C@@H](O)[C@H](N)[C@H]1O.O=S(=O)(O)O | 0.07 | 0.13 | 
